How the values were obtained:
[1] = (§1) Lethal dose was measured in mice after ip administration.; type: toxicity, organism-based; conditions: mouse, in vivo
Outline: (§2)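 Male Simonsen ICR-derived mice (16-24 g), groups of three, given compound ip in increasing doses within a behavioral screen. Deaths counted on day 5, and LD50 estimated from 5-day survival. Quantal data analysed by the Litchfield-Wilcoxon method.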

[2] = test system: Mus musculus; assay: Compound was evaluated for anticonvulsant activity by maximal electroshock assay(MES) in mice after ip administration; type: functional
Outline: (§3)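 Male Hilltop ICR-derived mice (19-30 g), groups of 8-10, dosed ip with compound or aqueous vehicle. After 15 min pretreatment, a transcorneal 60-Hz, 50 mA shock was given for 0.2 s. Just before the shock, each mouse was tested on a horizontal wire (10 s). Quantal data were analysed by Litchfield-Wilcoxon to give ED50 with 95% confidence limits.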

[3] = test system: Mus musculus; assay: Dose of compound causing a neurological deficit in 50% of mice after ip administration; type: functional
Outline: (§4)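 Traction test in male Hilltop ICR-derived mice (19-30 g, groups of 8-10) just before electroshock, 15 min after ip or 30 min after oral dosing. Mice placed on a 16-gauge, 65-cm copper wire 40 cm above the table; deficit scored as failure to stay on for 10 s. ND50 with 95% limits by Litchfield-Wilcoxon.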

[4] = test system: Mus musculus; assay: Protective index is defined as ND50 (i.p.) divided by MES ED50(i.p.); type: functional
Outline: (§5)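 Ratio of ND50 from the wire traction test to MES ED50, both measured by the same route (ip or oral) in the same animals. Quantal dose-response data for each were evaluated by Litchfield-Wilcoxon.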

[5] = test system: Mus musculus; assay: Dose causing a neurological deficit in 50% of mice after ip administration.; type: functional; outline: as §4
[6] = test system: Mus musculus; assay: Anticonvulsant activity in mouse maximal electroshock assay following i.p. administration.; type: functional; conditions: ip; outline: as §3
[7] = test system: Mus musculus; assay: Protective index defined as ND50 (p.o.) divided by MES ED50(op); type: functional; outline: as §5
[8] = test system: Mus musculus; assay: compound was evaluated for anticonvulsant activity by maximal electroshock assay(MES) in mice after po administration.; type: functional
Outline: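 Male Hilltop ICR-derived mice, 19-30 g, groups of 8-10, dosed orally with compound or aqueous vehicle. Transcorneal electroshock (50 mA, 60 Hz, 0.2 s) delivered 30 min after dosing, immediately after a wire-hang neurological test. ED50 with 95% confidence limits estimated from quantal data by Litchfield-Wilcoxon.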

[9] = test system: Mus musculus; assay: Dose causing a neurological deficit in 50% of mice following p.o. administration.; type: functional; outline: as §4
[10] = test system: Rattus norvegicus; assay: Dose of compound causing a neurological deficit in 50% of rat after ip administration.; type: functional
Outline: (§6)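 Rats (Simonsen Sprague-Dawley-derived, 80-110 g, groups of 8-10) placed on a suspended 16-gauge, 65-cm copper wire just before electroshock. Deficit scored as inability to remain for 8 s. Pretreatment was 15 min ip or 30 min oral. Quantal data analysed by Litchfield-Wilcoxon to give ND50 with 95% limits.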

[11] = test system: Rattus norvegicus; assay: Compound was evaluated for anticonvulsant activity by maximal electroshock assay(MES) in rat after ip administration.; type: functional
[12] = test system: Rattus norvegicus; assay: Compound was evaluated for anticonvulsant activity by maximal electroshock assay(MES) in rat after ip administration; 2.9-19; type: functional
[13] = test system: Mus musculus; assay: Compound was evaluated for anticonvulsant activity by maximal electroshock assay(MES) in mice after po administration; 60-147; type: functional
Outline: (§7)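 Male Hilltop ICR-derived mice (19-30 g), groups of 8-10, given compound or aqueous vehicle orally. The transcorneal 60-Hz shock (50 mA, 0.2 s) followed a 30 min pretreatment and a wire-hang neurological check (10 s). ED50 and 95% confidence limits were obtained from quantal data by the Litchfield-Wilcoxon method.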

[14] = test system: Rattus norvegicus; assay: Compound was evaluated for anticonvulsant activity by maximal electroshock assay(MES) in rat after po administration.; type: functional
Outline: (§8)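 Male Simonsen Sprague-Dawley-derived rats, 80-110 g, groups of 8-10, dosed with compound or aqueous vehicle; pretreatment 15 min after ip or 30 min after oral dosing. Transcorneal electroshock, 150 mA, 60 Hz, 0.2 s, given after the wire test. ED50 with 95% confidence limits from quantal data by Litchfield-Wilcoxon.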

[15] = test system: Mus musculus; assay: as §1; type: functional; outline: as §2
[16] = test system: Mus musculus; assay: Compound was evaluated for anticonvulsant activity by maximal electroshock assay(MES) in mice after ip administration; 8-19; type: functional; outline: as §3
[17] = test system: Rattus norvegicus; assay: Compound was evaluated for anticonvulsant activity by maximal electroshock assay(MES) in rat after ip administration; […]; type: functional
[18] = test system: Rattus norvegicus; assay: Dose of compound causing a neurological deficit in 50% of rat after ip administration; 31-78; type: functional; outline: as §6
[19] = test system: Mus musculus; assay: Dose of compound causing a neurological deficit in 50% of mice after po administration; 79-196; type: functional; outline: as §4
[20] = test system: Mus musculus; assay: Dose of compound causing a neurological deficit in 50% of mice after ip administration; 35-49; type: functional; outline: as §4
[21] = test system: Mus musculus; assay: Compound was evaluated for anticonvulsant activity by maximal electroshock assay(MES) in mice after ip administration; 8-13; type: functional; outline: as §3
[22] = test system: Rattus norvegicus; assay: Dose of compound causing a neurological deficit in 50% of rat after po administration.; type: functional; outline: as §6
[23] = test system: Mus musculus; assay: Compound was evaluated for anticonvulsant activity by maximal electroshock assay(MES) in mice after po administration; 23-40; type: functional; outline: as §7
[24] = test system: Rattus norvegicus; assay: Compound was evaluated for anticonvulsant activity by maximal electroshock assay(MES) in rat after po administration; 7.3-20; type: functional; outline: as §8
[25] = test system: Mus musculus; assay: Dose of compound causing a neurological deficit in 50% of mice after ip administration; 21-52; type: functional; outline: as §4
[26] = test system: Rattus norvegicus; assay: Compound was evaluated for anticonvulsant activity by maximal electroshock assay(MES) in rat after po administration; 4.5-19; type: functional; outline: as §8
[27] = test system: Mus musculus; assay: Dose of compound causing a neurological deficit in 50% of mice after po administration; 82-1100; type: functional; outline: as §4
[28] = test system: Rattus norvegicus; assay: Dose of compound causing a neurological deficit in 50% of rat after ip administration; 29-57; type: functional; outline: as §6
[29] = test system: Rattus norvegicus; assay: Compound was evaluated for anticonvulsant activity by maximal electroshock assay(MES) in rat after ip administration; 1.5-6.7; type: functional
[30] = test system: Mus musculus; assay: Compound was evaluated for anticonvulsant activity by maximal electroshock assay(MES) in mice after po administration; 13-23; type: functional; outline: as §7

SMILES: O=C(Cn1ccnc1)c1cccc2ccccc12
- LD50 [1]: > 100 mg/kg

SMILES: CS(=O)(=O)C(Cn1ccnc1)c1ccc2ccccc2c1.Cl (stereo not given)
- ED50 [2]: > 40 mg/kg
- ND50 [3]: >40 mg/kg

SMILES: CSC(Cn1ccnc1)c1ccc2ccccc2c1.Cl (stereo not given)
- PI [4]: 2.1
- ND50 [5]: 76 mg/kg
- ED50 [6]: 37 mg/kg

SMILES: Cl.c1ccc2cc(C3(Cn4ccnc4)SCCS3)ccc2c1
- PI [7]: 1.8
- PI [4]: 2.4
- ND50 [5]: 64 mg/kg
- ED50 [8]: 70 mg/kg
- ND50 [9]: 125 mg/kg
- LD50 [1]: > 30 mg/kg

SMILES: Cl.c1ccc2cc(Cn3ccnc3)ccc2c1
- ND50 [10]: 32 mg/kg
- ED50 [11]: 6.2 mg/kg
- ND50 [5]: 32 mg/kg
- ED50 [6]: 25 mg/kg

SMILES: Cl.c1ccc2c(C3(Cn4ccnc4)SCCS3)cccc2c1
- PI [4]: 2.2
- ND50 [5]: 57 mg/kg
- ED50 [6]: 26 mg/kg

SMILES: Cl.c1ccc2cc(C3(Cn4ccnc4)SCCCS3)ccc2c1
- PI [4]: 1.4
- ED50 [6]: 65 mg/kg
- LD50 [1]: > 100 mg/kg

SMILES: Br.CCc1ccc2cc(C(=O)Cn3ccnc3)ccc2c1
- ED50 [12]: 5.5 mg/kg
- ND50 [10]: >100 mg/kg
- PI [7]: >1.2
- PI [4]: >8.1
- ED50 [13]: 84 mg/kg
- ND50 [5]: >100 mg/kg
- ED50 [14]: > 30 mg/kg
- LD50 [15]: > 100 mg/kg
- ND50 [9]: >100 mg/kg
- ED50 [16]: 12 mg/kg

SMILES: Cl.c1ccc(CSC(Cn2ccnc2)(SCc2ccccc2)c2ccc3ccccc3c2)cc1
- ND50 [5]: >100 mg/kg
- ED50 [6]: > 100 mg/kg

SMILES: Cl.c1ccc(SC(Cn2ccnc2)(Sc2ccccc2)c2ccc3ccccc3c2)cc1
- ND50 [5]: >60 mg/kg
- ED50 [6]: > 60 mg/kg

SMILES: CC(C)SC(Cn1ccnc1)(SC(C)C)c1ccc2ccccc2c1.Cl
- PI [4]: >1.2
- ND50 [5]: >100 mg/kg
- ED50 [6]: 86 mg/kg

SMILES: CCCSC(Cn1ccnc1)(SCCC)c1ccc2ccccc2c1.Cl
- ND50 [5]: >100 mg/kg
- ED50 [6]: > 100 mg/kg
- LD50 [1]: > 100 mg/kg

SMILES: COC(Cn1ccnc1)c1ccc2ccccc2c1.Cl (stereo not given)
- ED50 [17]: 3.8 mg/kg
- ND50 [18]: 46 mg/kg
- ND50 [19]: 110 mg/kg
- ND50 [20]: 42 mg/kg
- PI [7]: 3.9
- PI [4]: 4.2
- ED50 [21]: 10 mg/kg
- ND50 [22]: >100 mg/kg
- ED50 [23]: 28 mg/kg
- ED50 [24]: 13 mg/kg

SMILES: Cl.c1ccc2cc(C3(Cn4ccnc4)OCCO3)ccc2c1
- ND50 [25]: 31 mg/kg
- ED50 [26]: 10 mg/kg
- ND50 [27]: 173 mg/kg
- ND50 [22]: >300 mg/kg
- LD50 [15]: > 100 mg/kg
- ND50 [28]: 41 mg/kg
- ED50 [29]: 4.5 mg/kg
- ED50 [30]: 18 mg/kg

From ChEMBL document CHEMBL1121883, “1-(Naphthylalkyl)-1H-imidazole derivatives, a new class of anticonvulsant agents” (J Med Chem, 1981)
